Measured values as given in ChEMBL document CHEMBL4002637, “Synthesis, characterization, in vitro SAR and in vivo evaluation of N,N'bisnaphthylmethyl 2-alkyl substituted imidazolium salts against NSCLC” (Bioorg Med Chem Lett, 2017).
Activity calls are given as the source filed them. The calls are words filed in the database; no cut-off is given here.

Legend:
NCI-H460 [1] = assay: Antiproliferative activity against human NCI-H460 cells using 1% DMSO/water compound formulation after 72 hrs by MTT assay; assay type: functional, cell-based; settings: NCI-H460, 72 h
Procedure, shortened: (§1)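 MTT anti-proliferation on NSCLC lines. Compounds dissolved in DMSO, diluted with water to 1% DMSO, then into growth medium (max 0.032% DMSO on cells); or dissolved in 10% (w/v) 2-HPβCD in water, then diluted (max 0.008% w/w 2-HPβCD in wells; vehicle controls at 0.008%). IC50 = concentration giving 50% loss of viability versus control cells. Cisplatin dissolved in water with stirring.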

NCI-H1975 [2] = assay: Antiproliferative activity against human NCI-H1975 cells using 1% DMSO/water compound formulation after 72 hrs by MTT assay; assay type: functional, cell-based; settings: NCI-H1975, 72 h; procedure, shortened: as §1
A549 [3] = assay: Antiproliferative activity against human A549 cells using 1% DMSO/water compound formulation after 72 hrs by MTT assay; assay type: functional, cell-based; settings: A549, 72 h; procedure, shortened: as §1
HCC827 [4] = assay: Antiproliferative activity against human HCC827 cells using 1% DMSO/water compound formulation after 72 hrs by MTT assay; assay type: functional, cell-based; settings: HCC827, 72 h; procedure, shortened: as §1
NCI-H460 [5] = assay: Induction of apoptosis in human NCI-H460 cells assessed as cell shrinkage up to 1 hr by Annexin V-FITC/propidium iodide staining based fluorescence microscopic method; assay type: functional
NCI-H460 [6] = assay: Induction of apoptosis in human NCI-H460 cells assessed as cell rounding up to 1 hr by Annexin V-FITC/propidium iodide staining based fluorescence microscopic method; assay type: functional
NCI-H460 [7] = assay: Induction of apoptosis in human NCI-H460 cells assessed as cell detachment up to 1 hr by Annexin V-FITC/propidium iodide staining based fluorescence microscopic method; assay type: functional
NCI-H460 [8] = assay: Disruption of mitochondrial membrane potential in human NCI-H460 cells at 98 uM up to 1 hr by JC1/DAPI staining based confocal microscopic method; assay type: functional, cell-based
NCI-H460 [9] = assay: Antiproliferative activity against human NCI-H460 cells using 10% 2-HPbetaCD compound formulation after 72 hrs by MTT assay; assay type: functional, cell-based; settings: NCI-H460, 72 h; procedure, shortened: as §1
NCI-H1975 [10] = assay: Antiproliferative activity against human NCI-H1975 cells using 10% 2-HPbetaCD compound formulation after 72 hrs by MTT assay; assay type: functional, cell-based; settings: NCI-H1975, 72 h; procedure, shortened: as §1
A549 [11] = assay: Antiproliferative activity against human A549 cells using 10% 2-HPbetaCD compound formulation after 72 hrs by MTT assay; assay type: functional, cell-based; settings: A549, 72 h; procedure, shortened: as §1
HCC827 [12] = assay: Antiproliferative activity against human HCC827 cells using 10% 2-HPbetaCD compound formulation after 72 hrs by MTT assay; assay type: functional, cell-based; settings: HCC827, 72 h; procedure, shortened: as §1
[13] = Aqueous solubility of the compound in water; assay type: physicochemical; settings: buffer
[14] = Solubility of the compound in 1% DMSO/water solution; assay type: physicochemical; settings: buffer
[15] = Solubility of the compound in 10% 2-HPbetaCD/water solution; assay type: physicochemical; settings: buffer
A549 [16] = assay: Growth inhibition of human A549 cells assessed as cell growth at 10 uM after 24 hrs by SRB assay relative to control; assay type: functional; settings: A549, 24 h, read-out: Activity
Procedure, shortened: (§2)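 NCI DTP one-dose screen: cells plated at density set by doubling rate, incubated overnight, then exposed to compound at 10 μM for 24 hours. Growth percentage from protein density at end versus start of experiment, relative to initial cell number.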

EKVX [17] = assay: Growth inhibition of human EKVX cells assessed as cell growth at 10 uM after 24 hrs by SRB assay relative to control; assay type: functional; settings: read-out: Activity; procedure, shortened: as §2
HOP-62 [18] = assay: Growth inhibition of human HOP62 cells assessed as cell growth at 10 uM after 24 hrs by SRB assay relative to control; assay type: functional; settings: HOP-62, 24 h, read-out: Activity; procedure, shortened: as §2
HOP-92 [19] = assay: Growth inhibition of human HOP92 cells assessed as cell growth at 10 uM after 24 hrs by SRB assay relative to control; assay type: functional; settings: HOP-92, 24 h, read-out: Activity; procedure, shortened: as §2
NCI-H226 [20] = assay: Growth inhibition of human NCI-H226 cells assessed as cell growth at 10 uM after 24 hrs by SRB assay relative to control; assay type: functional; settings: NCI-H226, 24 h, read-out: Activity; procedure, shortened: as §2
NCI-H23 [21] = assay: Growth inhibition of human NCI-H23 cells assessed as cell growth at 10 uM after 24 hrs by SRB assay relative to control; assay type: functional; settings: NCI-H23, 24 h, read-out: Activity; procedure, shortened: as §2
NCI-H322M [22] = assay: Growth inhibition of human NCI-H322M cells assessed as cell growth at 10 uM after 24 hrs by SRB assay relative to control; assay type: functional; settings: read-out: Activity; procedure, shortened: as §2
NCI-H460 [23] = assay: Growth inhibition of human NCI-H460 cells assessed as cell growth at 10 uM after 24 hrs by SRB assay relative to control; assay type: functional; settings: NCI-H460, 24 h, read-out: Activity; procedure, shortened: as §2
A549 [24] = assay: Growth inhibition of human A549 cells after 24 hrs by SRB assay; assay type: functional; settings: A549, 24 h
EKVX [25] = assay: Growth inhibition of human EKVX cells after 24 hrs by SRB assay; assay type: functional
HOP-62 [26] = assay: Growth inhibition of human HOP62 cells after 24 hrs by SRB assay; assay type: functional; settings: HOP-62, 24 h
HOP-92 [27] = assay: Growth inhibition of human HOP92 cells after 24 hrs by SRB assay; assay type: functional; settings: HOP-92, 24 h
NCI-H226 [28] = assay: Growth inhibition of human NCI-H226 cells after 24 hrs by SRB assay; assay type: functional; settings: NCI-H226, 24 h
NCI-H23 [29] = assay: Growth inhibition of human NCI-H23 cells after 24 hrs by SRB assay; assay type: functional; settings: NCI-H23, 24 h
NCI-H322M [30] = assay: Growth inhibition of human NCI-H322M cells after 24 hrs by SRB assay; assay type: functional
NCI-H460 [31] = assay: Growth inhibition of human NCI-H460 cells after 24 hrs by SRB assay; assay type: functional; settings: NCI-H460, 24 h
NCI-H522 = assay: Growth inhibition of human NCI-H522 cells after 24 hrs by SRB assay; assay type: functional; settings: NCI-H522, 24 h
[32] = read-out: LC50 (the source's name)

Clc1c(Cl)[n+](Cc2ccc3ccccc3c2)cn1Cc1ccc2ccccc2c1
IC50 (NCI-H460 [1]): 5 µM | IC50 (NCI-H1975 [2]): 5 µM | IC50 (A549 [3]): 9 µM | IC50 (HCC827 [4]): 6 µM | Activity (NCI-H460 [5]): Active | Activity (NCI-H460 [6]): Active | Activity (NCI-H460 [7]): Active

N#CC(C#N)=NNc1cccc(Cl)c1
Activity (NCI-H460 [8]): Active

Cc1n(Cc2ccc3ccccc3c2)cc[n+]1Cc1ccc2ccccc2c1.[Br-]
IC50 (NCI-H460 [1]): 2.53 µM | IC50 (NCI-H460 [9]): 2.7 µM | IC50 (NCI-H1975 [2]): 0.83 µM | IC50 (NCI-H1975 [10]): 0.75 µM | IC50 (A549 [3]): 3.42 µM | IC50 (A549 [11]): 3.43 µM | IC50 (HCC827 [4]): 2.34 µM | IC50 (HCC827 [12]): 1.98 µM | solubility [13]: < 500 µg/mL | solubility [14]: Soluble | solubility [15]: > 4400 µg/mL | growth at 10 µM (A549 [16]): 42.3% | growth at 10 µM (EKVX [17]): 47% | growth at 10 µM (HOP-62 [18]): 18% | growth at 10 µM (HOP-92 [19]): -20.3% | growth at 10 µM (NCI-H226 [20]): 19% | growth at 10 µM (NCI-H23 [21]): 5.53% | growth at 10 µM (NCI-H322M [22]): 48.9% | growth at 10 µM (NCI-H460 [23]): 9.12% | GI50 (A549 [24]): 3.81 µM | TGI (A549 [24]): 21.3 µM | CC50 (A549 [24]; [32]): 66.1 µM | GI50 (EKVX [25]): 2.32 µM | LC50 (EKVX [25]): 52.4 µM | TGI (EKVX [25]): 17.1 µM | GI50 (HOP-62 [26]): 1.6 µM | LC50 (HOP-62 [26]): 45.3 µM | TGI (HOP-62 [26]): 8.35 µM | GI50 (HOP-92 [27]): 0.673 µM | TGI (HOP-92 [27]): 3.64 µM | CC50 (HOP-92 [27]; [32]): 26.4 µM | GI50 (NCI-H226 [28]): 1.85 µM | LC50 (NCI-H226 [28]): 64.1 µM | TGI (NCI-H226 [28]): 10.4 µM | GI50 (NCI-H23 [29]): 0.717 µM | TGI (NCI-H23 [29]): 2.93 µM | CC50 (NCI-H23 [29]; [32]): 10.4 µM | GI50 (NCI-H322M [30]): 2.46 µM | LC50 (lethal concentration 50%) (NCI-H322M [30]): 32.9 µM | TGI (NCI-H322M [30]): 10.4 µM | GI50 (NCI-H460 [31]): 1.59 µM | TGI (NCI-H460 [31]): 10.7 µM | CC50 (NCI-H460 [31]; [32]): 44 µM | GI50 (NCI-H522): 0.256 µM | TGI (NCI-H522): 1.81 µM | CC50 (NCI-H522; [32]): 6.72 µM
